Rows were chosen to be rich in hits. Some 1.5% of all compounds tested hit in one or more screens of this group.
FLuc inh counter: firefly luciferase enzyme inhibitors, primary screen, artefact control for luciferase-based inhibitor screens, biochemical, luminescence, ATPLite | Luciferin 4-monooxygenase (Photinus pyralis), P08659 | 10 min | inhibition, % at 10 µM | hit rate 1.5% among 200,000 | AID 1006, 2008;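 active = inhibition above about 50% when tested at 10 µM, limit read from the data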
PPC-1+TRAIL kill: compounds killing PPC-1 cancer cells with TRAIL present, primary screen, TRAIL potentiator project, ATPLite luminescence, uHTS | PPC-1 cells + TRAIL, ATPLite viability luminescence | hit rate 0.41% among 220,000 | cell killing (% activity), % at 4 µM or 5 µM | AID 1443, 2008;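 active = cell killing above 50% in the first pass at 4 µM, then a duplicate retest at 5 µM averaging 50% or more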;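 note: plate controls were cells with TRAIL plus DMSO for no effect and medium-only wells lacking cells for full effect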
FLuc stim CS: FLuc activators, initial screening, artefact control for FLuc-dependent activation tests, biochemical, ATPlite luminescence; Luciferin 4-monooxygenase (Photinus pyralis), P08659; ATPlite luciferase biochemical, 10 min; 0 = ATP-free wells, 1 = DMSO control; activation factor at 10 µM; 200,000 tested, under 10 active;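 active = luciferase activation factor, scaled between plate controls, of at least 2 with compound at 10 µM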
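Assay system – cell-free luciferase reagent · Medium – PBS-based ATP solution · Dosing – test compounds dosed from 2 mM stocks in 100% DMSO · Timing – 10 min, room temperature · Technique – light output (luminescence) · Measure – luminescence gain marking luciferase activators · Controls – No-ATP low control, compound-free enzyme-plus-ATP high control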
C8 TRAIL sens: viability loss with TRAIL in NB7+C8 cells, primary screen, TRAIL sensitizer project, cell-based, ATPlite luminescence. hit rate 1% among 360,000. inhibition (viability loss, TRAIL sensitization), % at 10 µM;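 active = compounds causing at least 50% loss of cell viability in the single-dose screen, relative to plate controls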
PPC-1 tox: cytotoxicity in PPC-1 cells, confirmation, cytotoxicity control for TRAIL apoptosis potentiator project, cell-based, ATP content luminescence | shares compounds with PPC-1+TRAIL kill | PPC-1 viability, ATPlite luminescence, overnight | cytotoxicity, % at 5 µM | hit rate 50% among 1,200 | AID 1447, 2008;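 active = reconfirmed compounds whose average cytotoxicity reaches 50% or more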;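 note: 0% = DMSO-treated cells and 100% = wells holding medium but no cells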
Numbers without * were called inactive; x = no result given.

SMILES	FLuc inh counter	PPC-1+TRAIL kill	FLuc stim CS	C8 TRAIL sens	PPC-1 tox
O=C(CSc1ncnc2ccccc12)NCc1ccco1	-10.1	18.8	1.1	-10.1	x
COc1ccc(CNC(=O)c2noc3c2CCCCC3)cc1	0.7	3.0	1	-7.0	-11.9
CCn1cc(/C=C(\NC(=O)c2ccccc2OC)C(=O)NCCN2CCOCC2)c2ccccc21	x	x	x	-12.0	x
CCOC(=O)c1ccc(N/C=C/C(=O)c2ccc(OC)c(OC)c2)cc1	-4.3	8.2	1	18.1	x
CCCCCCCn1ccc(=N)cc1	-6.0	5.4	1.1	34.6	x
CCc1nc(CN2CCCC(C(=O)c3ccc4c5c(cccc35)CC4)C2)c(C)[nH]1 (stereo unspecified)	-5.4	12.9	1.1	17.9	17.2
Cc1ccc(C)c(OCc2nc(-c3cccnc3)no2)c1	-0.8	8.1	1	18.6	x
O=C(Nc1ncnc2c1ncn2[C@@H]1O[C@H](/C=C/C(=O)N2CCN(c3ccc(F)cc3)CC2)[C@@H](O)[C@H]1O)c1ccccc1	x	x	x	-1.7	x
O=C(NCCO)c1ccc2c3n(nc2c1)-c1ccccc1CO3	x	70.6*	x	70.2*	70.3*
CC(C)c1ccc(Nc2nnc(SCC(=O)Nc3ncc(S(=O)(=O)c4ccc([N+](=O)[O-])cc4)s3)s2)cc1	73.1*	63.6*	0.3	76.3*	65.4*
CCCNC(=O)C1(C)CCCN(C(=O)c2cc(C)n(C(C)(C)C)n2)C1 (stereo unspecified)	x	x	x	-12.4	x
Cc1ccc(C#N)c(SCC(=O)Nc2nccs2)n1	11.6	54.5*	0.9	46.7	58.6*
Cc1ccc(S(=O)(=O)N2CCC(=O)c3ccccc32)cc1	x	x	x	-4.2	x
Cc1ccc(-c2nc(N/N=C/c3ccncc3)c3ccccc3n2)cc1	98.5*	97.7*	0	91.6*	97.6*
COc1cc(OC)c(C(=O)O/N=C(\N)c2cccc(C)c2)cc1OC	x	x	x	4.9	x
Cc1ccc2nc(Nc3nc(-c4ccccc4)cc(=O)[nH]3)nc(C)c2c1	-4.7	5.3	1	12.1	x
c1ccc(CNc2nc(-c3ccccn3)nc3ccccc23)cc1	x	x	x	8.4	x
C=CCNC(=S)N/N=C(\C)c1ccccn1	-1.1	33.0	1	-7.4	41.2
CC(C)NC(=O)c1ccc2c3n(nc2c1)-c1ccccc1CO3	x	90.1*	x	90.6*	90.5*
Cc1ccc(C(=O)O/N=C(\N)c2ccccc2)c(Cl)c1	x	81.2*	x	94.2*	80.4*
C/C(=N\Nc1cccc2cccnc12)c1ccccn1	87.1*	47.7	0.1	74.7*	44.1
CN1CCN(CC(O)COc2ccc(Cl)cc2)CC1 (stereo unspecified)	-7.4	0.2	1.1	-6.4	-16.1
C/C(=N\Nc1cccc2cccnc12)c1ccc(N)cc1	11.2	15.6	0.9	2.2	x
O=C(COC(=O)COc1cccc(C(F)(F)F)c1)Nc1ccc(N2CCOCC2)cc1	x	x	x	-27.0	x
CC(C)N(C)c1ncnc2c1ncn2[C@H]1CN(C2CCCC2)C[C@@H](CO)O1	x	x	x	5.2	x
SMILES	FLuc inh counter	PPC-1+TRAIL kill	FLuc stim CS	C8 TRAIL sens	PPC-1 tox
c1ccc(C2CCC(N3CCN(c4ccccc4)CC3)CC2)cc1 (stereo unspecified)	x	x	x	6.9	x
COc1cccc(-c2cc(C(=O)Nc3cccc(O)c3)no2)c1	83.3*	55.8*	0.2	69.8*	54.6*
CCOC(=O)c1ccc(NC(=O)Nc2nncs2)cc1	x	x	x	29.0	x
Cc1cccc(/C=C2\CCC(=C3SCCCS3)C2=O)c1	92.6*	77.8*	0.1	82.0*	80.3*
N#Cc1ccc(-c2nc3ccc(Cl)cn3c2Cc2ccccc2C(F)(F)F)cc1	x	x	x	5.0	x
O=C(NCCc1ccccc1)c1nccc2ccccc12	x	x	x	-1.7	x
N#Cc1cc2c(nc1SCc1nc3ccccc3[nH]1)CCC2	78.0*	35.2	0.2	x	30.1
CCc1ccc(N2CC(C(=O)Nc3ccc4c(c3)OCO4)CC2=O)cc1 (stereo unspecified)	x	x	x	17.4	x
C[C@H]1CN([C@@H](C)CO)S(=O)(=O)c2ccc(Br)cc2O[C@H]1CN(C)C(=O)Cc1ccncc1	x	x	x	-5.0	x
